Calls of active or inactive are those of the source. The calls are words filed in the database; no cut-off is given here.
Legend:
Mus musculus [1] = test: Immunostimulatory activity in C57BL/6 mouse assessed as induction of MIP-1alpha level in serum at 2 mg/kg, sc after 2 hrs by Luminex multiplex assay; assay type: functional, organism-based; design: dose 2 mg/kg
Summary of the method: (§1)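 Female C57BL/6 mice, 5–6 weeks old, n = 3, received a single 2 mg/kg subcutaneous ODN injection in the right flank. Blood was taken by retro-orbital bleeding 2 h later. Naive mice served as baseline. Representative of three experiments.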

[2] = target: T1, Toll-like receptor 9 (Mus musculus) (UniProt Q9EQU3); test: Activation of mouse TLR9 expressed in HEK293 cells assessed as NF-kappaB level at 1 ug/mL after 18 hrs by reporter gene assay; assay type: cell-based
T1 sequence (whole entry): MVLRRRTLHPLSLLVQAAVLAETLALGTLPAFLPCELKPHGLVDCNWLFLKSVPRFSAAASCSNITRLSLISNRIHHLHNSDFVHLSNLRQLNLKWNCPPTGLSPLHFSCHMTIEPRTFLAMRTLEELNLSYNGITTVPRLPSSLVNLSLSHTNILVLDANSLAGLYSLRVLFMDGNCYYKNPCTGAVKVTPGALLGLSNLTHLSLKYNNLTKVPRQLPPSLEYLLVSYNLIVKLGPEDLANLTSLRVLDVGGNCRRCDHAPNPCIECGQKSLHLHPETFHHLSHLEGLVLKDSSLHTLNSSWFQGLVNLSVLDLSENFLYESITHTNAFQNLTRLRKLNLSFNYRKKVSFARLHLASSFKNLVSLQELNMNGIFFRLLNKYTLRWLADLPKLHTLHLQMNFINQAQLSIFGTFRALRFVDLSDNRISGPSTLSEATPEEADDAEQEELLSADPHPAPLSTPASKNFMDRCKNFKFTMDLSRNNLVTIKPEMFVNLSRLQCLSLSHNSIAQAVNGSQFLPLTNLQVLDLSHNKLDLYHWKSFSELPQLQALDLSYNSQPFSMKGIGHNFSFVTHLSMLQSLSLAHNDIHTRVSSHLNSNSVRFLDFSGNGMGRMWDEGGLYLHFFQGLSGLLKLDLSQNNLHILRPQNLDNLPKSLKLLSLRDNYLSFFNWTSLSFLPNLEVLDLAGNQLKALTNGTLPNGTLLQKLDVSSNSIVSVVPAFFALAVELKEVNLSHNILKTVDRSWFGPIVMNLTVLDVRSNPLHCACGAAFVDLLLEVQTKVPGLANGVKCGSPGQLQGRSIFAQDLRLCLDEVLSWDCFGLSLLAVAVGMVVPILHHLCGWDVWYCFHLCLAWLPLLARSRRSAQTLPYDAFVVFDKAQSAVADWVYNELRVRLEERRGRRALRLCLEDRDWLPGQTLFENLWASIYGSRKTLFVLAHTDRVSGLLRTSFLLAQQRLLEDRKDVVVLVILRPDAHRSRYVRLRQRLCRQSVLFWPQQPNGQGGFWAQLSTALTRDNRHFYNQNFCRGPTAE
Summary of the method: (§2)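 HEK293 cells stably expressing mouse TLR9 were transiently transfected with a SEAP reporter for 6 h, then stimulated with ODN at 0.1, 0.3 or 1 μg/mL for 18 h. Reporter expression is given as fold change in NF-κB activity over medium. Representative of two independent experiments.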

J774 = test: Activation of NF-kappaB in mouse J774 cells at 0.5 ug/ml after 1 hr by EMSA; assay type: cell-based
Summary of the method: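 Murine J774 macrophages in DMEM with 10% FBS and antibiotics, plated at 5×10^6 cells/well. ODNs were given alone or together for 1 h. For inhibition, the agonist ODN at 0.5 μg/mL was co-incubated with the modified ODN at 2.5 μg/mL. Nuclear extracts were resolved by EMSA on native polyacrylamide gels and read by autoradiography.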

Mus musculus [3] = test: Immunostimulatory activity in C57BL/6 mouse assessed as induction of KC level in serum at 2 mg/kg, sc after 2 hrs by Luminex multiplex assay; assay type: functional, organism-based; design: dose 2 mg/kg; summary of the method: as §1
[4] = target: T1, Toll-like receptor 9 (Mus musculus); test: Activation of mouse TLR9 expressed in HEK293 cells assessed as NF-kappaB level at 0.1 ug/mL after 18 hrs by reporter gene assay; assay type: cell-based; summary of the method: as §2
Splenocyte [5] = test: Immunostimulatory activity in C57BL/6 mouse splenocytes assessed as induction of IL6 secretion after 24 hrs by sandwich ELISA; assay type: functional, cell-based
Summary of the method: (§3)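 C57BL/6 splenocytes (mice 5–8 weeks) at 5 × 10^6 cells/mL in RPMI complete medium. ODNs dissolved in PBS were added and the cells incubated at 37 °C for 24 h. Supernatant IL-12 or IL-6 was measured by sandwich ELISA. Runs were done two or three times, in duplicate per concentration.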

Splenocyte [6] = test: Immunostimulatory activity in C57BL/6 mouse splenocytes assessed as induction of IL12 secretion after 24 hrs by sandwich ELISA; assay type: functional, cell-based; summary of the method: as §3
Mus musculus [7] = test: Immunostimulatory activity in C57BL/6 mouse assessed as induction of IL10 level in serum at 2 mg/kg, sc after 2 hrs by Luminex multiplex assay; assay type: functional, organism-based; design: dose 2 mg/kg; summary of the method: as §1
Mus musculus [8] = test: Immunostimulatory activity in C57BL/6 mouse assessed as induction of IL12 level in serum at 2 mg/kg, sc after 2 hrs by sandwich ELISA; assay type: functional, organism-based; design: dose 2 mg/kg; summary of the method: as §1
Mus musculus [9] = test: Immunostimulatory activity in C57BL/6 mouse assessed as induction of MCP1 level in serum at 2 mg/kg, sc after 2 hrs by Luminex multiplex assay; assay type: functional, organism-based; design: dose 2 mg/kg; summary of the method: as §1
Mus musculus [10] = test: Immunostimulatory activity in C57BL/6 mouse assessed as induction of TNFalpha level in serum at 2 mg/kg, sc after 2 hrs by Luminex multiplex assay; assay type: functional, organism-based; design: dose 2 mg/kg; summary of the method: as §1
[11] = target: T1, Toll-like receptor 9 (Mus musculus); test: Activation of mouse TLR9 expressed in HEK293 cells assessed as NF-kappaB level at 0.3 ug/mL after 18 hrs by reporter gene assay; assay type: cell-based; summary of the method: as §2
Mus musculus [12] = test: Immunostimulatory activity in C57BL/6 mouse assessed as inhibition of 5'-CTATCTGACGTTCTCTGT-3'-induced IL10 production in serum at 2 mg/kg, sc administered 24 hrs prior to 5'-CTATCTGACGTTCTCTGT-3' challenge measured after 2 hrs by Luminex multiplex assay; assay type: functional, organism-based; design: dose 2 mg/kg
Summary of the method: (§4)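 C57BL/6 mice received 2 mg/kg ODN sc in one flank. After 24 h, the TLR9 agonist ODN was given at 0.5 mg/kg sc in the opposite flank. Blood was drawn 2 h later and serum cytokines/chemokines were quantified by Luminex multiplex assay. Percent inhibition was taken against the agonist alone. Representative of three experiments.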

Mus musculus [13] = test: Immunostimulatory activity in C57BL/6 mouse assessed as inhibition of 5'-CTATCTGACGTTCTCTGT-3'-induced MIP-1alpha production in serum at 2 mg/kg, sc administered 24 hrs prior to 5'-CTATCTGACGTTCTCTGT-3' challenge measured after 2 hrs by Luminex multiplex assay; assay type: functional, organism-based; design: dose 2 mg/kg; summary of the method: as §4
Mus musculus [14] = test: Immunostimulatory activity in C57BL/6 mouse assessed as inhibition of 5'-CTATCTGACGTTCTCTGT-3'-induced KC production in serum at 2 mg/kg, sc administered 24 hrs prior to 5'-CTATCTGACGTTCTCTGT-3' challenge measured after 2 hrs by Luminex multiplex assay; assay type: functional, organism-based; design: dose 2 mg/kg; summary of the method: as §4
Mus musculus [15] = test: Immunostimulatory activity in C57BL/6 mouse assessed as inhibition of 5'-CTATCTGACGTTCTCTGT-3'-induced TNFalpha production in serum at 2 mg/kg, sc administered 24 hrs prior to 5'-CTATCTGACGTTCTCTGT-3' challenge measured after 2 hrs by Luminex multiplex assay; assay type: functional, organism-based; design: dose 2 mg/kg; summary of the method: as §4
Splenocyte [16] = test: Immunostimulatory activity in C57BL/6 mouse splenocytes assessed as induction of IL12 secretion at 2 to 10 ug/ml after 24 hrs by sandwich ELISA; assay type: functional, cell-based; summary of the method: as §3
Mus musculus [17] = test: Immunostimulatory activity in C57BL/6 mouse assessed as inhibition of 5'-CTATCTGACGTTCTCTGT-3'-induced MCP1 production in serum at 2 mg/kg, sc administered 24 hrs prior to 5'-CTATCTGACGTTCTCTGT-3' challenge measured after 2 hrs by Luminex multiplex assay; assay type: functional, organism-based; design: dose 2 mg/kg; summary of the method: as §4
Splenocyte [18] = test: Immunostimulatory activity in C57BL/6 mouse splenocytes assessed as induction of IL6 secretion at 2 to 10 ug/ml after 24 hrs by sandwich ELISA; assay type: functional, cell-based; summary of the method: as §3

| Activity [2] | Activity [4] | Activity [11] | SMILES | Activity (Mus musculus [1]) | Activity (J774) | Activity (Mus musculus [3]) | Activity (Splenocyte [5]) | Activity (Splenocyte [6]) | Activity (Mus musculus [7]) | Activity (Mus musculus [8]) | Activity (Mus musculus [9]) | Activity (Mus musculus [10]) | Activity (Mus musculus [12]) | Activity (Mus musculus [13]) | Activity (Mus musculus [14]) | Activity (Mus musculus [15]) | Activity (Splenocyte [16]) | Activity (Mus musculus [17]) | Activity (Splenocyte [18]) |
| --- | --- | --- | --- | --- | --- | --- | --- | --- | --- | --- | --- | --- | --- | --- | --- | --- | --- | --- | --- |
| Active | Active | Active | Cc1cn([C@H]2C[C@H](OP(=O)(S)OC[C@H]3O[C@@H](n4ccc(N)nc4=O)C[C@@H]3OP(=O)(S)OC[C@H]3O[C@@H](n4cc(C)c(=O)[nH]c4=O)C[C@@H]3OP(=O)(S)OC[C@H]3O[C@@H](n4cnc5c(=O)[nH]c(N)nc54)C[C@@H]3OP(=O)(S)OC[C@H]3O[C@@H](n4cc(C)c(=O)[nH]c4=O)C[C@@H]3O)[C@@H](COP(=O)(S)O[C@H]3C[C@H](n4ccc(N)nc4=O)O[C@@H]3COP(=O)(S)O[C@H]3C[C@H](n4cc(C)c(=O)[nH]c4=O)O[C@@H]3COP(=O)(S)O[C@H]3C[C@H](n4cc(C)c(=O)[nH]c4=O)O[C@@H]3COP(=O)(S)O[C@H]3C[C@H](n4cnc5c(=O)[nH]c(N)nc54)O[C@@H]3COP(=O)(S)O[C@H]3C[C@H](n4ccc(N)nc4=O)O[C@@H]3COP(=O)(S)O[C@H]3C[C@H](n4cnc5c(N)ncnc54)O[C@@H]3COP(=O)(S)O[C@H]3C[C@H](n4cnc5c(=O)[nH]c(N)nc54)O[C@@H]3COP(=O)(S)O[C@H]3C[C@H](n4cc(C)c(=O)[nH]c4=O)O[C@@H]3COP(=O)(S)O[C@H]3C[C@H](n4ccc(N)nc4=O)O[C@@H]3COP(=O)(S)O[C@H]3C[C@H](n4cc(C)c(=O)[nH]c4=O)O[C@@H]3COP(=O)(S)O[C@H]3C[C@H](n4cnc5c(N)ncnc54)O[C@@H]3COP(=O)(S)O[C@H]3C[C@H](n4cc(C)c(=O)[nH]c4=O)O[C@@H]3COP(=O)(S)O[C@H]3C[C@H](n4ccc(N)nc4=O)O[C@@H]3CO)O2)c(=O)[nH]c1=O (some centres not stated) | Active | Active | Active | Dose-dependent effect | Dose-dependent effect | Active | Active | Active | Active | – | – | – | – | – | – | – |
| inactive | inactive | inactive | Cc1cn([C@H]2C[C@H](OP(=O)(S)OC[C@H]3O[C@@H](n4ccc(N)nc4=O)C[C@@H]3OP(=O)(S)OC[C@H]3O[C@@H](n4cc(C)c(=O)[nH]c4=O)C[C@@H]3OP(=O)(S)OC[C@H]3O[C@@H](n4cc(C)c(=O)[nH]c4=O)C[C@@H]3OP(=O)(S)OC[C@H]3O[C@@H](n4ccc(N)nc4=O)C[C@@H]3OP(=O)(S)OC[C@H]3O[C@@H](n4cc(C)c(=O)[nH]c4=O)C[C@@H]3OP(=O)(S)OC[C@H]3O[C@@H](n4ccc(N)nc4=O)C[C@@H]3OP(=O)(S)OC[C@H]3O[C@@H](n4cc(C)c(=O)[nH]c4=O)C[C@@H]3OP(=O)(S)OC[C@H]3O[C@@H](n4cnc5c(=O)[nH]c(N)nc54)C[C@@H]3OP(=O)(S)OC[C@H]3O[C@@H](n4cc(C)c(=O)[nH]c4=O)C[C@@H]3O)[C@@H](COP(=O)(S)O[C@H]3C[C@H](n4cnc5c(N)ncnc54)O[C@@H]3COP(=O)(S)O[C@H]3C[C@H](n4cnc5c(=O)[nH]c(N)nc54)O[C@@H]3COP(=O)(S)O[C@H]3C[C@H](n4cc(C)c(=O)[nH]c4=O)O[C@@H]3COP(=O)(S)O[C@H]3C[C@H](n4ccc(N)nc4=O)O[C@@H]3COP(=O)(S)O[C@H]3C[C@H](n4cc(C)c(=O)[nH]c4=O)O[C@@H]3COP(=O)(S)O[C@H]3C[C@H](n4cnc5c(N)ncnc54)O[C@@H]3COP(=O)(S)O[C@H]3C[C@H](n4cc(C)c(=O)[nH]c4=O)O[C@@H]3COP(=O)(S)O[C@H]3C[C@H](n4ccc(N)nc4=O)O[C@@H]3CO)O2)c(=O)nc1N (some centres not stated) | – | – | – | – | – | – | – | – | – | Active | Active | Active | Active | inactive | Active | inactive |

Reference: ChEMBL document CHEMBL1152452, “Modifications incorporated in CpG motifs of oligodeoxynucleotides lead to antagonist activity of toll-like receptors 7 and 9” (2009)
